ChEMBL document CHEMBL3612055, “Design, synthesis and biological evaluation of 1,3-diphenyl-1H-pyrazole derivatives containing benzimidazole skeleton as potential anticancer and apoptosis inducing agents” (Eur J Med Chem, 2015)
Activity calls are given as the source filed them. The rule behind the calls is not given here.

Columns and labels:
[1] = system: A549; assay: Anticancer activity against human A549 cells assessed as reduction in cell growth incubated for 48 hrs by MTT assay; assay type: functional, cell-based; conditions: A549, 48 h
[2] = system: MCF7; assay: Anticancer activity against human MCF7 cells assessed as reduction in cell growth incubated for 48 hrs by MTT assay; assay type: functional, cell-based; conditions: MCF7, 48 h
[3] = system: HeLa; assay: Anticancer activity against human HeLa cells assessed as reduction in cell growth incubated for 48 hrs by MTT assay; assay type: functional, cell-based
[4] = system: HaCaT; assay: Cytotoxic activity against human HaCaT cells assessed as reduction in cell growth incubated for 48 hrs by MTT assay; assay type: cell-based
[5] = system: MCF7; assay: Anticancer activity against human MCF7 cells assessed as reduction in cell viability at IC50 level incubated for 48 hrs; assay type: functional, cell-based
In short: (§1)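 MCF-7 cells were kept in DMEM/10% FBS and used at passages 4-8. […] Detachment, shrinkage and viable cell numbers were scored under phase contrast microscopy against untreated cells.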

[6] = system: MCF7; assay: Induction of cell morphology changes in human MCF7 cells assessed as cell detachment at IC50 level incubated for 48 hrs by phase contrast microscopy; assay type: functional, cell-based; in short: as §1
[7] = system: MCF7; assay: Induction of cell morphology changes in human MCF7 cells assessed as cell shrinkage at IC50 level incubated for 48 hrs by phase contrast microscopy; assay type: functional, cell-based; in short: as §1
[8] = system: MCF7; assay: Inhibition of colony formation in human MCF7 cells assessed as reduction in clonogenic survival at IC50 level incubated for 24 hrs followed medium replacement with fresh medium and further incubation for 14 days; assay type: functional
[9] = system: MCF7; assay: Inhibition of cell migration of human MCF7 cells at IC50 level incubated for 24 to 72 hrs by phase contrast microscopy based wound healing assay; assay type: functional
In short: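 Confluent MCF-7 monolayers (5×10^5 cells/well, 24 h) were scratched with a pipette tip and washed with PBS pH 7.4. Medium with IC50 concentrations was then added. Cells entering the wound were photographed by phase contrast at 0, 24, 48 and 72 h, in ≥3 random fields per well.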

[10] = system: MCF7; assay: Increase in E-cadherin mRNA expression in human MCF7 cells at IC50 level incubated for 24 hrs by RT-PCR method; assay type: functional
In short: (§2)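 Total RNA was Trizol-extracted and 1 µg reverse-transcribed with random primers. Real-time PCR ran 95 °C 3 min, then 40 cycles of 95 °C 1 s / 60 °C 20 s. Fold change came from comparative CT, normalised to β-actin. Reactions ran in triplicate, across three experiments.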

[11] = system: MCF7; assay: Increase in beta-catenin mRNA expression in human MCF7 cells at IC50 level incubated for 24 hrs by RT-PCR method; assay type: functional; in short: as §2
[12] = system: MCF7; assay: Induction of cell cycle arrest in human MCF7 cells assessed as accumulation at G1 phase at IC50 level incubated for 24 hrs by propidium iodide staining based flow cytometry (reference value: 72.3%); assay type: functional
In short: (§3)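 Floating and adherent cells were fixed in 70% ethanol at 4 °C and rehydrated. They were stained 15 min with PI/Triton X-100/RNase A. 10000 events were acquired by flow cytometry. G0/G1, S and G2/M percentages were gated in FlowJo.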

[13] = system: MCF7; assay: Induction of cell cycle arrest in human MCF7 cells assessed as reduction in accumulation at S phase at IC50 level incubated for 24 hrs by propidium iodide staining based flow cytometry; assay type: functional; in short: as §3
[14] = system: MCF7; assay: Induction of cell cycle arrest in human MCF7 cells assessed as reduction in accumulation at G2/M phase at IC50 level incubated for 24 hrs by propidium iodide staining based flow cytometry; assay type: functional; in short: as §3
[15] = system: MCF7; assay: Reduction in cyclin D1 mRNA expression in human MCF7 cells at IC50 level incubated for 24 hrs by RT-PCR method; assay type: functional, cell-based; in short: as §2
[16] = system: MCF7; assay: Increase in cyclin B1 mRNA expression in human MCF7 cells at IC50 level incubated for 24 hrs by RT-PCR method; assay type: functional; in short: as §2
[17] = system: MCF7; assay: Effect on CDK1 cyclin D1 mRNA expression in human MCF7 cells at IC50 level incubated for 24 hrs by RT-PCR method; assay type: functional, cell-based; in short: as §2
[18] = system: MCF7; assay: Induction of apoptosis in human MCF7 cells assessed as DNA fragmentation at IC50 level incubated for 24 hrs by ethidium bromide staining based agarose gel electrophoresis method; assay type: functional, cell-based
In short: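 Pellets were lysed in SDS/EDTA/Tris pH 8.0 buffer with RNase A (37 °C, 90 min), then proteinase K (50 °C, 1 h). DNA was precipitated with ammonium acetate/ethanol. It was run on 1.5% agarose in TBE and stained with ethidium bromide, against control cells.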

[19] = system: MCF7; assay: Reduction in mitochondrial membrane potential in human MCF7 cells at IC50 level incubated for 24 hrs by rhodamine 123 staining based fluorescence microscopy; assay type: functional
In short: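 Harvested cells were loaded with rhodamine 123 (5 µg/mL), washed and incubated 30 min at room temperature. They were analysed by flow cytometry and fluorescence microscopy, and fluorescence loss was quantified by spectrofluorometry vs untreated cells.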

[20] = system: MCF7; assay: Induction of ROS generation in human MCF7 cells at IC50 level incubated for 24 hrs by carboxy-DCFDA staining based fluorescence microscopy; assay type: functional
In short: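 Carboxy-DCFDA (10 µM) was added for 30 min at room temperature in the dark. Cells were washed and resuspended at 5×10^4 cells/mL. Fluorescence was read by spectrofluorometry at ex 488 / em 525 nm, with fluorescence microscopy images also taken.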

[21] = system: MCF7; assay: Induction of apoptosis in human MCF7 cells assessed as increase in Bax mRNA expression at IC50 level incubated for 24 hrs by RT-PCR method; assay type: functional, cell-based; in short: as §2
[22] = system: MCF7; assay: Induction of apoptosis in human MCF7 cells assessed as reduction in Bcl2 mRNA expression at IC50 level incubated for 24 hrs by RT-PCR method; assay type: functional, cell-based; in short: as §2
[23] = system: MCF7; assay: Induction of apoptosis in human MCF7 cells assessed as increase in caspase-3 mRNA expression at IC50 level incubated for 24 hrs by RT-PCR method; assay type: functional, cell-based; in short: as §2
[24] = system: MCF7; assay: Induction of apoptosis in human MCF7 cells assessed as increase in caspase-7 mRNA expression at IC50 level incubated for 24 hrs by RT-PCR method; assay type: functional, cell-based; in short: as §2
[25] = system: MCF7; assay: Induction of apoptosis in human MCF7 cells assessed as chromatin condensation at IC50 level incubated for 24 hrs by Hoechst […] staining based fluorescence microscopy; assay type: functional
In short: (§4)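 They were fixed in 4% paraformaldehyde and stained with Hoechst […] (5 µg/mL, 30 min, room temperature). Nuclei in random fields were imaged by fluorescence microscopy (ex 350 / em 460 nm). Apoptotic fraction is mean ± SD of three independent experiments; DMSO control.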

[26] = system: MCF7; assay: Induction of apoptosis in human MCF7 cells assessed as nuclear fragmentation at IC50 level incubated for 24 hrs by Hoechst […] staining based fluorescence microscopy; assay type: functional; in short: as §4

IC50 [1] | IC50 [2] | IC50 [3] | SMILES | IC50 [4] | Activity [5] | Activity [6] | Activity [7] | inhibition (INH) [8] | inhibition [9] | fold change (FC) [10] | fold change (FC) [11] | Activity [12] | Activity [13] | Activity [14] | inhibition [15] | fold change (FC) [16] | Activity [17] | Activity [18] | inhibition (INH) [19] | fold change (FC) [20] | also measured
1810 nM | 830 nM | 1760 nM | Brc1ccc2[nH]c(-c3cn(-c4ccccc4)nc3-c3ccccc3)nc2c1 | > 50000 nM | Active | Active | Active | 50% | Active | 2.2 | 1.4 | 85.2% | Active | Active | Active | 1.1 | inactive | Active | 62% | 2 | Activity [21]: Active; Activity [22]: Active; Activity [23]: Active; Activity [24]: Active
1130 nM | 950 nM | 1570 nM | Fc1ccc(-c2nn(-c3ccccc3)cc2-c2nc3cc(F)ccc3[nH]2)cc1 | > 50000 nM | Active | Active | Active | 50% | Active | 1.6 | 1.4 | 84.7% | Active | Active | Active | 1.1 | inactive | Active | 44% | 2 | Activity [25]: 26%; Activity [26]: 26%; Activity [21]: Active; Activity [22]: Active; Activity [23]: Active; Activity [24]: Active
1340 nM | 1170 nM | 1630 nM | Clc1ccc(-c2nn(-c3ccccc3)cc2-c2nc3cc(Cl)ccc3[nH]2)cc1 | > 50000 nM | Active | Active | Active | 50% | Active | 1.6 | 1.4 | 81.3% | Active | Active | Active | 1.1 | inactive | Active | 44% | 2 | Activity [25]: 32%; Activity [26]: 32%; Activity [21]: Active; Activity [22]: Active; Activity [23]: Active; Activity [24]: Active
